Measurements from different studies.
Lines come from different studies, so protocols differ.
PTGS2: Prostaglandin G/H synthase 2 (PTGS2, Homo sapiens, UniProt P35354)
NPY2R: Neuropeptide Y receptor type 2 (NPY2R, Homo sapiens, UniProt P49146)
Rock2: Rho-associated protein kinase 2 (Rock2, Rattus norvegicus, UniProt Q62868)

With O=C(O)c1ccc(O)cc1 the inhibition was 32.2% (PTGS2; enzyme activity, inhibitor; 0.98 µg/mL).
O=C(c1ccc(F)cc1)N(Cc1ccccc1)C1CCCCC1 has an inhibition of -14% (NPY2R; cell-free assay; 10 µM).
Cc1ccc(Nc2nccc(N(C)c3ccc4c(C)n(C)nc4c3)n2)cc1S(N)(=O)=O gave an inhibition of 11% (Rock2; enzyme activity, inhibitor; 0.3 µM).
For CCN1CCN(Cc2ccc(NC(=O)c3ccc(C)c(Oc4ccnc5[nH]ccc45)c3)cc2C(F)(F)F)CC1, the inhibition was -35.5% (Inositol-tetrakisphosphate 1-kinase (Homo sapiens, UniProt Q13572); target engagement in cells, inhibitor, chemoproteomics; Huh-7; 10 µM).
The inhibition of CC(CN(C)C)C(Oc1cccc2ccccc12)c1cccs1 (stereo not drawn) is reported as -4.5% (Sigma intracellular receptor 2 (TMEM97, Homo sapiens, UniProt Q5BJF2); ligand displacement, radioligand; 10 µM).
For COc1ccc(-c2cc(=O)c3c(O)cc(O[C@@H]4O[C@H](CO)[C@@H](O)[C@H](O)[C@H]4O)cc3o2)cc1O, the inhibition was 39.7% (PTGS2; enzyme activity, inhibitor; 0.24 µg/mL).
Nc1ncnc2c1ncn2[C@@H]1O[C@H](CSCCNC(=O)NCc2ccccc2)[C@@H](O)[C@H]1O has an inhibition of greater than 75% (Protein arginine N-methyltransferase 7 (PRMT7, Homo sapiens, UniProt Q9NVM4); enzyme activity, inhibitor, radiometric; 10 µM).
With CCN(Cc1ccccc1C(F)(F)F)C(=O)C1CCN(S(=O)(=O)c2ccc3[nH]ncc3c2)CC1 the inhibition was 3% (NPY2R; ligand displacement, radioligand; 10 µM).
For C=C[C@@]1(C)C=C2CC[C@@H]3[C@](C)(CCC[C@@]3(C)C(=O)O)[C@H]2CC1, the inhibition was 7.14% (PTGS2; enzyme activity, inhibitor; 0.49 µg/mL).
O=C1N=C(N2CCCCN2)S/C1=C\c1ccc(F)cc1O has an inhibition of less than 10% (NPY2R; ligand displacement, radioligand; 10 µM).
COc1ccc(CCC(C)N2CCc3cc(OC)c(OC)cc3C2)cc1 (stereo not drawn) gave an inhibition of 11% (Sigma non-opioid intracellular receptor 1 (SIGMAR1, Cavia porcellus, UniProt Q60492); ligand displacement, radioligand; 0.1 µM).
COc1cc([C@H]2OC[C@H]3[C@@H]2CO[C@@H]3c2cc(OC)c(O)c(OC)c2)cc(OC)c1O has an inhibition of 49.3% (PTGS2; enzyme activity, inhibitor; 0.98 µg/mL).
The inhibition of O=C(Nc1ccc(S(=O)(=O)N2CCC(Cl)CC2)cc1)c1ccc([N+](=O)[O-])o1 is reported as 4% (NPY2R; ligand displacement, radioligand; 10 µM).
With O=C(c1ccc(Cl)cc1)N(Cc1ccccc1)C1CCCCC1 the inhibition was 7.2% (Alpha-2B adrenergic receptor (ADRA2B, Homo sapiens, UniProt P18089); cell-free assay; 10 µM).
The inhibition of COc1cc(-c2cc(=O)c3c(O)cc(O)cc3o2)ccc1O is reported as 0% (PTGS2; enzyme activity, inhibitor; 0.49 µg/mL).
For CN(C)C1CCN(CC#Cc2nn(C3CCCC3)c3nc(NCc4ccccc4)ncc23)C1 (stereo not drawn), the inhibition was 4% (Dual specificity tyrosine-phosphorylation-regulated kinase 1A (DYRK1A, Homo sapiens, UniProt Q13627); enzyme activity, inhibitor, FRET; 0.1 µM).
For CNC(=O)c1cc(Oc2ccc(NC(=O)Nc3ccc(Cl)c(C(F)(F)F)c3)cc2)ccn1, the inhibition was 44% (Rock2; enzyme activity, inhibitor; 10 µM).
The inhibition of O=c1cc(-c2ccc(O)c(O)c2)oc2cc(O)cc(O)c12 is reported as 45% (PTGS2; enzyme activity, inhibitor; 0.49 µg/mL).
